# Bioassay records (PubChem BioAssay)
# TAG inh: triacylglycerol accumulation inhibition. inhibition, % at 12.5 µM. 230,000 tested, 0.66% active. H9c2 cells, Nile Red lipid (TAG) fluorescence; cells loaded with 200 µM oleic acid. AID 651582;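 active = pattern-corrected inhibition of lipid staining of at least 50% with the nuclear-stain viability signal not falling by more than 50%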;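 also: 0% = DMSO wells and 100% = triacsin C control wells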
# AHR activator: human AHR activation | 320,000 tested, 2.5% active | activation, % at 5 µM | AHR-responsive luciferase reporter cells, luminescence | P35869; in the data active = activation above about 47%;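 also: 0% = vehicle wells and 100% = reference agonist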
# Target sequence (P35869 whole entry, looked up): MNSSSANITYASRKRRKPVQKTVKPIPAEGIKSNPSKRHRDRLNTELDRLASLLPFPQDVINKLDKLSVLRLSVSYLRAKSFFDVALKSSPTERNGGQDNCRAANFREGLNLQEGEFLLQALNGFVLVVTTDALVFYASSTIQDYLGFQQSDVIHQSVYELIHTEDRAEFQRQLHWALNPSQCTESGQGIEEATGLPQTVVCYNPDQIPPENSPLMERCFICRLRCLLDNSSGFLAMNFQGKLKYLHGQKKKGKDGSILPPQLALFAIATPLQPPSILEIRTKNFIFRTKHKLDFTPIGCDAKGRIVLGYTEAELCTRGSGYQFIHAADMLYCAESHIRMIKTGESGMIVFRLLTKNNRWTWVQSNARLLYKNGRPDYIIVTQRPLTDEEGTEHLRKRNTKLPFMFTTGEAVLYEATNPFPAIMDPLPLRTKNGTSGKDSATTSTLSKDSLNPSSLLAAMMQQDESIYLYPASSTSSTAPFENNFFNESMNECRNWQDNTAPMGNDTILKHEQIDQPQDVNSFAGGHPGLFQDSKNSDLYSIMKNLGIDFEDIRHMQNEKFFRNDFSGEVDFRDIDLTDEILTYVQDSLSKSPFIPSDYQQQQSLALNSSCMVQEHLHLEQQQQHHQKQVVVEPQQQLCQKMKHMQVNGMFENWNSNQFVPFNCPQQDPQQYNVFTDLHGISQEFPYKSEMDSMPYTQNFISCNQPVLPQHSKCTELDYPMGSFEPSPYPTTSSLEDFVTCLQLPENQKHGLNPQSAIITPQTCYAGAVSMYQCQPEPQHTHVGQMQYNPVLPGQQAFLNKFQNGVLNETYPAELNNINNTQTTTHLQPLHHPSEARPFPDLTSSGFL
# Efflux pump mplx: inhibitors of Candida antifungal efflux pumps expressed in yeast | S. cerevisiae Candida pump triplex, Nile Red efflux | inhibition, % at 10 µM | 330,000 tested, 0.44% active;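 active = plate passing quality check with inhibition over a set limit, or well fluorescence over plate mean plus 4 SD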;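 also: Nile Red retained in pooled yeast measured as flow cytometry median fluorescence; 0% = buffer negative control and 100% = Enniatin B positive control; higher means more Nile Red kept so more efflux inhibition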
# TbMetRS inhib: blocks T. brucei methionyl-tRNA synthetase activity. 360,000 tested, 0.4% active. purified T. brucei MetRS, ATP depletion, Kinase-Glo luminescence. inhibition, % at 11.9 µM;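 active = inhibition above a per-plate cutoff of the control wells' mean inhibition plus 3 SD, cut at about 5.5% in these data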;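 also: 0% = DMSO wells median and 100% = median of wells with control inhibitor compound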
#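 Test system – parasite MetRS enzyme · Reagent – substrates ATP, L-methionine and bulk Escherichia coli tRNA · Doses – 11.9 µM compound single dose, 0.9% DMSO · Times – 15 min enzyme-compound preincubation, 2 h reaction, 10 min detection, 25 °C · Signal – Kinase-Glo luminescence, ATP depletion format · Controls – DMSO-only wells as low control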
# SMARCA2 activ: SMARCA2 function activation, primary screen; MG213 cells, MMTV-luciferase reporter, dexamethasone, overnight; activation, % at 9.1 µM; 370,000 tested, 1% active; AID 652017; in the data active = activation above about 7.8%;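 also: 0% = vehicle wells and 100% = reference activator wells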
# Tb MetRS conf: Trypanosoma brucei MetRS inhibition confirmed | shares compounds with TbMetRS inhib | T. brucei MetRS enzyme, luminescence (ATP depletion) | inhibition, % at 11.9 µM | 1,400 tested, 93% active; in the data active = inhibition above about 7%
# Jurkat tox: kills Jurkat cells in T. brucei MetRS counterscreen. shares compounds with TbMetRS inhib. Jurkat cells viability, ATP luminescence. inhibition, % at 8.3 µM. 1,400 tested, 12% active. AID 624413; in the data active = inhibition above about 15%;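 also: 0% = vehicle and 100% = reference inhibitor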
# TbMetRS FP orth: orthogonal test for Trypanosoma brucei MetRS inhibitors | inhibition, % at 11.9 µM | shares compounds with TbMetRS inhib | 1,400 tested, 44% active | purified T. brucei MetRS, fluorescence polarization; in the data active = inhibition above about 17%;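 also: 0% = vehicle wells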
# * hit, by the source's call; . = no result shown. Only some compounds are listed: those with a hit (about 4.1% of all), similar ones and a draw of the others.
SMILES,TAG inh,AHR activator,Efflux pump mplx,TbMetRS inhib,SMARCA2 activ,Tb MetRS conf,Jurkat tox,TbMetRS FP orth
CCOC(=O)C(/C=C(\C#N)C(=O)OCC)=C(/N)N1CCN(c2ccc(Cl)cc2)CC1,0.3,1.1,0.0,40.4*,0.6,49.4*,-2.7,24.2*
O=C(/C=C/c1ccc(Br)cc1)NC(=O)c1ccccc1O,-3.9,20.0,0.9,7.2*,2.6,8.8*,-2.9,3.5
O=C(Cn1cnc2ccccc21)Nc1ccc(F)c(F)c1,-2.6,-0.6,-0.2,17.2*,-0.9,29.5*,2.2,11.7
COC(=O)[C@]12C[C@H](CC(=O)NCCc3ccccc3OC)C(=O)N(Cc3ccc(Cl)cc3Cl)C1=C[C@H](C(C)(C)C)O[C@@H]2C,.,.,.,.,-4.5,.,.,.
COc1ccc(N2CCN(CCCNC(=O)C(=O)c3c(C)[nH]c4ccccc34)CC2)cc1,.,5.9,0.2,5.9*,1.0,18.1*,-1.9,8.1
CS(=O)(=O)N1CCN(c2ccc(NC(=O)CSc3ccc(Cl)cc3)cc2)CC1,.,-0.5,0.0,-0.4,0.7,.,.,.
O=C(CSc1nc2ccc(Cl)cc2[nH]1)NC1CCCC1,-8.9,19.8,0.0,14.2*,0.0,33.1*,1.0,14.4
O=C(c1ccc(Cl)cc1)c1c[nH]c(C(=O)NNc2cccc(Cl)n2)c1,-10.0,-3.0,0.4,22.1*,0.8,28.3*,-7.4,14.2
Fc1ccccc1-c1nc(-c2ccncc2)no1,-1.7,15.9,0.0,-0.3,5.7,.,.,.
COC(=O)[C@]12C[C@H](CC(=O)NCCC(C)C)C(=O)N(Cc3ccco3)C1=C[C@H](C(C)(C)C)O[C@@H]2C,.,.,.,.,-2.5,.,.,.
C/C(=N\NC(=O)c1ccc(Cl)cc1)c1ccccn1,.,4.7,0.0,0.6,2.1,.,.,.
O=C(CSc1nc2ccc(Cl)cc2[nH]1)Nc1ccc2[nH]c(=O)[nH]c2c1,-0.6,26.0,0.0,8.3*,-2.9,32.9*,-6.4,14.8
O=C(CSc1nnnn1Cc1ccccc1)Nc1ccc2c(c1)OCCO2,0.4,7.0,-0.1,-1.4,2.2,.,.,.
CCN1C(=O)C(CC(=O)Nc2ccc(F)cc2)N(CCc2ccc(OC)cc2)C1=S (stereo not drawn),.,1.1,-0.1,30.1*,-3.1,47.3*,-6.7,35.7*
COc1ccc(OC)c(S(=O)(=O)N2CCCC(c3noc(-c4ccc(C)cc4)n3)C2)c1 (stereo not drawn),.,.,.,.,-2.5,.,.,.
CN(CC(=O)Nc1ccc(Cl)c(C(F)(F)F)c1)C(=O)c1ccc2c(c1)NC(=O)CS2,-0.4,3.3,0.1,6.6*,-1.2,16.5*,-4.1,8.1
CCCC1CCC2(CCC(=O)N2CCO)CC1 (stereo not drawn),.,.,.,.,-1.1,.,.,.
CCC(=O)c1c[nH]c(C(=O)NCc2cccc(C(F)(F)F)c2)c1,.,10.2,0.0,6.0*,-4.0,11.7*,5.4,8.8
CC(C)c1ccc(N)c(S(=O)(=O)O)c1,-3.4,-1.6,0.0,7.7*,-0.9,1.9,0.3,6.3
Cc1ccc2nc(SCC(=O)NCC3CCCO3)c(C#N)cc2c1 (stereo not drawn),-7.6,5.1,0.1,-1.7,0.7,.,.,.
CCCCC(=O)NC(c1ccc(Cl)cc1Cl)c1ccc2cccnc2c1O (stereo not drawn),.,.,-0.1,0.1,-3.1,.,.,.
O=C1CCC(C(=O)OC(C(=O)c2c[nH]c3ccccc23)c2ccccc2)=NN1 (stereo not drawn),.,4.9,0.1,9.9*,1.5,23.6*,3.9,8.7
Cc1cc(C(=O)N(C)CC2CCCN(CCc3ccc(F)cc3)C2)c(C)o1 (stereo not drawn),10.9,-0.7,-0.3,0.0,2.9,.,.,.
CN(C)c1oc(-c2ccccc2Cl)nc1S(=O)(=O)c1ccccc1,-70.9,7.9,-0.2,-0.5,-3.5,.,.,.
Cc1ccc2nc(SCc3nnc(-c4ccccc4Br)o3)[nH]c2c1,9.8,52.5*,0.1,7.8*,-0.3,11.1*,4.8,7.4
SMILES,TAG inh,AHR activator,Efflux pump mplx,TbMetRS inhib,SMARCA2 activ,Tb MetRS conf,Jurkat tox,TbMetRS FP orth
CCS(=O)(=O)Nc1ccc2c(c1)C(=O)N(C)[C@@H]1CC[C@H](CC(=O)N3CCCCC3)O[C@H]1CO2,.,.,.,.,-1.6,.,.,.
COC(=O)c1ccccc1NC(=O)NCc1ccc2c(c1)OCO2,-38.8,1.7,0.0,-0.8,4.3,.,.,.
COCCNC(=S)N(C)[C@H]1C[C@H]2c3[nH]c4ccccc4c3CCN2C(=O)[C@H]1[C@H](C)O,.,.,.,.,-4.1,.,.,.
CCOC(=O)N1CCN(C(=O)C[C@@H]2C(=O)N(Cc3ccc(OC)cc3)/C3=C/CCCCC[C@@]32C(=O)OCC)CC1,.,.,.,.,-3.5,.,.,.
CCOC(=O)Cc1nnc(Nc2cccc(C)c2)c2ccccc12,-7.8,1.9,-0.3,-1.2,-1.8,.,.,.
Cc1ccc2[nH]c(=O)c(CN(Cc3cccs3)Cc3nnnn3Cc3ccccc3)cc2c1,.,3.3,0.2,9.1*,2.7,20.8*,5.4,14.1
Clc1ccc(OCc2nnc(SCc3nnc(-c4ccccc4)o3)o2)c(Cl)c1,5.0,1.4,0.0,6.7*,-0.8,17.4*,0.1,4.6
COc1cccc(C2c3[nH]c4ccccc4c3C[C@H]3C(=O)N(C)CC(=O)N23)c1 (stereo partly drawn),.,8.0,0.2,15.9*,-2.6,30.9*,1.8,9.8
Cc1cc(C(=O)NCC(=O)Nc2c(C)cccc2C)c2ccccc2n1,-11.6,20.3,-0.1,10.9*,-3.6,2.6,-0.5,-1.6
CCCn1c(NCc2cc(OC)ccc2OC)nc2ccccc21,-2.3,18.5,-0.2,11.2*,1.3,19.9*,4.9,3.9
Cc1cc(Br)ccc1OCCCCNCCO,.,1.7,0.1,6.1*,-3.4,10.7*,4.6,5.4
Cc1cc(N(C)C)ccc1N=Nc1ccc(N)cc1,-12.2,-1.6,0.0,0.5,-4.8,.,.,.
COc1cc(/C=C(\C#N)c2nc3ccccc3[nH]2)ccc1Oc1ccc([N+](=O)[O-])cn1,.,29.1,0.0,21.1*,2.6,63.0*,24.3*,36.7*
O=C(c1cccs1)n1ccc2ccc(-c3ccc4ccn(C(=O)c5cccs5)c4c3)cc21,.,.,.,.,-1.4,.,.,.
Cc1cccc(Oc2nc(-c3ccncc3)nc3ccccc23)c1,8.3,21.2,0.0,-0.3,-3.3,.,.,.
N#CCC[C@H]1CC[C@]2(CCCN(C(=O)c3ccc4ccccc4n3)C2)O1,.,.,.,.,-1.9,.,.,.
CN1CCCC1CCSc1ncccc1-c1nc2ccccc2[nH]1 (stereo not drawn),.,.,.,.,-1.5,.,.,.
O=C(NCc1nc2ccccc2[nH]1)c1ccc(S(=O)(=O)N2CCOCC2)cc1,5.6,-1.9,0.1,11.8*,-1.9,21.0*,1.3,3.5
O=C(C(=O)N1CCC(CNS(=O)(=O)c2ccc(C(F)(F)F)cc2)CC1)c1cccs1,.,.,.,.,3.2,.,.,.
